Experiments:
[1] = target: GABA A receptor alpha-4/beta-3/gamma-2 (Homo sapiens, UniProt P18507+P28472+P48169); test: In vitro binding affinity for human GABA-A receptor alpha-4-beta-3-gamma-2 subunits expressed in L(tk-) cell membranes
How it was run: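 Radioligand displacement on Ltk cell membranes expressing human α4β3γ2 receptors, with 8 nM [3H]Ro15-4513 as radioligand. Ki is the mean of two determinations that differed by less than 10%.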

[2] = In vitro binding affinity for human GABA-A receptor alpha-3-beta-3-gamma-2 subunits expressed in L(tk-) cell membranes
How it was run: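 Radioligand displacement on Ltk cell membranes expressing human α3β3γ2 receptors, with 1.8 nM [3H]Ro15-1788 as radioligand. Ki is the mean of two determinations that differed by less than 10%.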

[3] = target: T1, GABA-A receptor; alpha-5/beta-3/gamma-2 (Homo sapiens, UniProt P18507+P28472+P31644); test: In vitro binding affinity for human GABA-A receptor alpha-5-beta-3-gamma-2 subunits expressed in L(tk-) cell membranes
T1 sequence (P18507 whole entry): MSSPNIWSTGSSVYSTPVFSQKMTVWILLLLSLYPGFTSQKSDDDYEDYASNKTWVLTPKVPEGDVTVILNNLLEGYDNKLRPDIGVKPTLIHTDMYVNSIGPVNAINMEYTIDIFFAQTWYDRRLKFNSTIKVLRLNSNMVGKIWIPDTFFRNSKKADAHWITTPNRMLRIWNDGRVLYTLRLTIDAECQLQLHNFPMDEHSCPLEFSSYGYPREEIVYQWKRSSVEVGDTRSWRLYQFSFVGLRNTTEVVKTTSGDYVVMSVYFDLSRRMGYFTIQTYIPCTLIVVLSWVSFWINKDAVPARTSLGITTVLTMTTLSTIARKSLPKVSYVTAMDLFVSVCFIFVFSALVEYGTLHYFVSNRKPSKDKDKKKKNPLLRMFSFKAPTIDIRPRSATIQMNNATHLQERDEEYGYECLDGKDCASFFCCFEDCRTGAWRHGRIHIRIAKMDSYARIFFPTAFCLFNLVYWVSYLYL
T1 sequence (P28472 whole entry): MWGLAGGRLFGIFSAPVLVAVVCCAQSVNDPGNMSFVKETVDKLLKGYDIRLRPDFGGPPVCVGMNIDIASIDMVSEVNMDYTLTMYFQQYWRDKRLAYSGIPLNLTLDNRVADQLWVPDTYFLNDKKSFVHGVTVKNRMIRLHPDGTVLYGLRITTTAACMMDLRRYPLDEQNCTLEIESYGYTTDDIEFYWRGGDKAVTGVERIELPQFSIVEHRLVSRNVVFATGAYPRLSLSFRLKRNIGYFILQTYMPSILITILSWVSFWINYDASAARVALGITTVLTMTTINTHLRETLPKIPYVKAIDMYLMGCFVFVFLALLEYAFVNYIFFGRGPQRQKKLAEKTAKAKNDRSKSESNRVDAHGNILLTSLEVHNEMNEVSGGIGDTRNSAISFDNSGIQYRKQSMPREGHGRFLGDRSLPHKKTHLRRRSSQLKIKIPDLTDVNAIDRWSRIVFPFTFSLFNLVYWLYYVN
T1 sequence (P31644 whole entry): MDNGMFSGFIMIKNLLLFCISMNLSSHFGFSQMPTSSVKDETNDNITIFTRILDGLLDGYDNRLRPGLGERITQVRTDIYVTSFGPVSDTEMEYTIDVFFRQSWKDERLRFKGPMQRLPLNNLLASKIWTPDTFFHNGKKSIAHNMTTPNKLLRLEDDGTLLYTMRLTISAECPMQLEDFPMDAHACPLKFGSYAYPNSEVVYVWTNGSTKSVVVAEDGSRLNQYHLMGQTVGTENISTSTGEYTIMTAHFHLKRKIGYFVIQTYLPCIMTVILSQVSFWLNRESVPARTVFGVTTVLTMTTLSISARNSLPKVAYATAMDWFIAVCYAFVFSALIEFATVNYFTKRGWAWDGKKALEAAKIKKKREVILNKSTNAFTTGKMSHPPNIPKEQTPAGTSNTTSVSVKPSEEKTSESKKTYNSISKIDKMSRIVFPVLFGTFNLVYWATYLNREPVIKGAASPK
How it was run: (§1)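 Radioligand displacement on membranes of […] cells expressing human αβ3γ2 receptors, using 1.8 nM [³H]Ro15-1788. Ki taken as the mean of two determinations that differed by less than 10%.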

[4] = target: T2, GABA-A receptor; alpha-2/beta-3/gamma-2 (Homo sapiens, UniProt P18507+P28472+P47869); test: In vitro binding affinity for human GABA-A receptor alpha-2-beta-3-gamma-2 subunits expressed in L(tk-) cell membranes; how it was run: as §1
T2 sequence (P18507 whole entry): T1 sequence (P18507 whole entry)
T2 sequence (P28472 whole entry): T1 sequence (P28472 whole entry)
T2 sequence (P47869 whole entry): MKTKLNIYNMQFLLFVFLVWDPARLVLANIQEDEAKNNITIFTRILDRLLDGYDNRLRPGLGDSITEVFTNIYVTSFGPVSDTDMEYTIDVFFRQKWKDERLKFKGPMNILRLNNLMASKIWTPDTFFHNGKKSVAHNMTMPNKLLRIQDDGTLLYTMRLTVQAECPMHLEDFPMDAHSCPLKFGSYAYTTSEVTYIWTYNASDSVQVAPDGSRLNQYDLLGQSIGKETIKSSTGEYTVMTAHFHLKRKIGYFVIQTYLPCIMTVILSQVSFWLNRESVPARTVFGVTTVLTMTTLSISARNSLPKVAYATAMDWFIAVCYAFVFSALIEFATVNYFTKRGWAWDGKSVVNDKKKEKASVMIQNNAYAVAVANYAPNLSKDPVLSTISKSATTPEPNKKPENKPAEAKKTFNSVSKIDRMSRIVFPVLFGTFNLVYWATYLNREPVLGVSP

[5] = target: T3, GABA-A receptor; alpha-1/beta-3/gamma-2 (Homo sapiens, UniProt P14867+P18507+P28472); test: In vitro binding affinity for human GABA-A receptor alpha-1-beta-3-gamma-2 subunits expressed in L(tk-) cell membranes; how it was run: as §1
T3 sequence (P14867 whole entry): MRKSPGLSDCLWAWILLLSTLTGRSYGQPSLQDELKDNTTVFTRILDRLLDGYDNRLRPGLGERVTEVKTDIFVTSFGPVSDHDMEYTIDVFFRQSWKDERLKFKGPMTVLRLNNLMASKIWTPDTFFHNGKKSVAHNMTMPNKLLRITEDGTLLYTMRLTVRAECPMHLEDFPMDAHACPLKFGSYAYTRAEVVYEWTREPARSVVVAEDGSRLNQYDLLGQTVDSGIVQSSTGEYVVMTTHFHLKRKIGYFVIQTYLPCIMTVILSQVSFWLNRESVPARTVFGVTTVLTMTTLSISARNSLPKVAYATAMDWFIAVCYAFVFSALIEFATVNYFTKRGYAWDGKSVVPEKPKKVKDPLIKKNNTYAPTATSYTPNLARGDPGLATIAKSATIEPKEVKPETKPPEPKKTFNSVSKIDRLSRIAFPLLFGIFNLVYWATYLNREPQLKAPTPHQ
T3 sequence (P18507 whole entry): T1 sequence (P18507 whole entry)
T3 sequence (P28472 whole entry): T1 sequence (P28472 whole entry)

[6] = target: GABA-A receptor; alpha-6/beta-3/gamma-2 (Homo sapiens, UniProt P18507+P28472+Q16445); test: In vitro binding affinity for human GABA-A receptor alpha-6-beta-3-gamma-2 subunits expressed in L(tk-) cell membranes
GABA-A receptor; alpha-6/beta-3/gamma-2, sequence (Q16445 whole entry, one chain of several): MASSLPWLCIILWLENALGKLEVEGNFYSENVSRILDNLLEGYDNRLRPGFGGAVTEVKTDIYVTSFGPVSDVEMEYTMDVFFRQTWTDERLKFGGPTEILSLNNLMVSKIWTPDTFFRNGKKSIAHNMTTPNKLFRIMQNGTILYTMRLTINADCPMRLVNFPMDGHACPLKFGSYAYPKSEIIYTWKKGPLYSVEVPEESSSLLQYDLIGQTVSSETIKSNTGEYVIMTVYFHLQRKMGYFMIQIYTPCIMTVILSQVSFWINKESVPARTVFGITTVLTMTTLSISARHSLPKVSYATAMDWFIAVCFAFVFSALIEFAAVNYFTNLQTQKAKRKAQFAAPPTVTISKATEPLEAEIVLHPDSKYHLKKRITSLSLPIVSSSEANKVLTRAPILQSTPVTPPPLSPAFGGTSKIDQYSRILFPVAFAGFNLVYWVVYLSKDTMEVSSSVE

GABA A receptor alpha-4/beta-3/gamma-2, sequence (P48169 whole entry, one chain of several): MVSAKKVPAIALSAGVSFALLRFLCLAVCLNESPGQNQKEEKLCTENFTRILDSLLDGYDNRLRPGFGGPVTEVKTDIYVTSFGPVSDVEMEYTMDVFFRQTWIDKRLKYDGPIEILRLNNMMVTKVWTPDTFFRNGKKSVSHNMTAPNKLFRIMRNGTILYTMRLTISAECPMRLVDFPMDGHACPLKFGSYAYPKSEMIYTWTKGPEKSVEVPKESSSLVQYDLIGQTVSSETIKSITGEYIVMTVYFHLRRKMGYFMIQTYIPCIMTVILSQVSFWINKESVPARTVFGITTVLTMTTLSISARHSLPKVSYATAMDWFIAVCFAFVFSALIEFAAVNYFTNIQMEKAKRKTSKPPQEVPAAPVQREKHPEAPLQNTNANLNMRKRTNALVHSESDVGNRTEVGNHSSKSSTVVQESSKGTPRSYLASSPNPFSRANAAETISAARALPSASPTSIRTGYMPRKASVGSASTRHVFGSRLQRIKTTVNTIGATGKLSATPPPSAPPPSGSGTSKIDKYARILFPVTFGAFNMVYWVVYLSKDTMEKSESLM

Structure (SMILES) | Ki [1] [nM] | Ki [2] [nM] | Ki [3] [nM] | Ki [4] [nM] | Ki [5] [nM] | Ki [6] [nM]
C#Cc1ccc2c(c1)C(=O)N(C)Cc1c(C(=O)OCC)ncn1-2 | 53 | 25.8 |  |  |  | 
CN1Cc2c(C(=O)OC(C)(C)C)ncn2-c2ccc(C#C[Si](C)(C)C)cc2C1=O | 7.8 | 255 |  |  |  | 
C#Cc1ccc2c(c1)C(=O)N(C)Cc1c(C(=O)OCCCOC(=O)c3ncn4c3CN(C)C(=O)c3cc(C#C)ccc3-4)ncn1-2 | 1550 | 858 | 15 | > 1000 | > 1000 | > 2000
CCOC(=O)c1ncn2c1[C@@H]1CCCN1C(=O)c1cc(OC)ccc1-2 |  | 24.5 |  |  |  | 
C#Cc1ccc2c(c1)C(=O)N(C)Cc1c(C(=O)OC(C)(C)C)ncn1-2 |  | 18.7 |  |  |  | 
CCOC(=O)c1ncn2c1CN(C)C(=O)c1cc(C#C[Si](C)(C)C)ccc1-2 |  | 198 |  |  |  | 
CCOC(=O)c1ncn2c1CN(C)C(=O)c1cc(N=[N+]=[N-])ccc1-2 [Ro-154513] |  | 25 |  |  | 33 | 
